Test results from ChEMBL document CHEMBL5338759, “N-Phenyl-1-(phenylsulfonyl)-1H-1,2,4-triazol-3-amine as a New Class of HIV-1 Non-nucleoside Reverse Transcriptase Inhibitor” (J Med Chem, 2023).
Active and inactive are the calls of the source. The rule behind the calls is not given here.

Tests used:
[1] = tested on: Human immunodeficiency virus 1; experiment: Antiviral activity against HIV1 harboring K103N mutant infected in human TZM-bl cells; format: functional, organism-based; conditions: Human immunodeficiency virus 1, TZM-bl
How it was run: (§1)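 TZM-bl cells (2x10⁵/mL) were infected with mutant virus in the presence of 15 µg/mL DEAE-dextran. A17 (IIIB variant) was grown in H9 cells; the other mutants were NL4-3-based plasmids transfected into 293T cells, then expanded in H9 cells. Compounds were tested at 0.05–500 nM (DMSO constant within an assay) for 48 hr at 37°C. Read-out was luciferase RLU from lysed cells, with at least 6 replicates over multiple days.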

[2] = Neurotoxicity in mouse primary neurons assessed as loss of MAP-2 area incubated for 48 hrs by imaging analysis; format: toxicity, cell-based; conditions: neuron
How it was run: (§2)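 Primary E16 CD1 mouse cortex/hippocampus cultures (>95% neurons) treated at 20 days in vitro with 10X dilutions made in artificial CSF, final 0.1–10,000 nM, for 48 hr; fixed in methanol:acetic acid (97:3), stained for MAP-2; relative MAP-2 intensity and area quantified by image analysis, […] (±SD) fitted from dose response.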

[3] = tested on: Human immunodeficiency virus 1; experiment: Antiviral activity against HIV1 harboring L100I/K103N double mutant infected in human TZM-bl cells; format: functional, organism-based; conditions: Human immunodeficiency virus 1, TZM-bl
[4] = tested on: Human immunodeficiency virus 1; experiment: Antiviral activity against HIV1 harboring A17 mutant infected in human TZM-bl cells; format: functional, organism-based; conditions: for IC50 / EC50: Human immunodeficiency virus 1, TZM-bl; how it was run: as §1
[5] = Selectivity ratio of IC50 for antiviral activity against wild type HIV1 IIIB infected in human TZM-bl cells to IC50 for antiviral activity against HIV1 harboring K103N mutant infected in human TZM-bl cells; format: toxicity, cell-based; conditions: human immunodeficiency virus 1
How it was run: (§3)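 TZM-bl cells (2x10⁵/mL) with 15 µg/mL DEAE-dextran were infected with HIV-1 IIIB, A17 (K103N/Y181C) IIIB variant, or NL4-3-based NNRTI-resistant mutants. Compound was present at 0.05–500 nM (DMSO held constant, 0.005% or 0.05%) for 48 hr at 37°C, 5% CO₂.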

[6] = Selectivity index, ratio of CC50 for cytotoxicity against human TZM-bl cells assessed as reduction in cell viability by MTS assay to EC50 for antiviral activity against wild type HIV1 IIIB infected in human TZM-bl cells; format: toxicity, cell-based; conditions: read-out: Ratio CC50/EC50
[7] = Safety index, ratio of TC10 for neurotoxicity in mouse primary neurons assessed as loss of MAP-2 intensity to EC50 for antiviral activity against wild type HIV1 IIIB infected in human TZM-bl cells; format: toxicity, cell-based; conditions: mouse primary neurons, TZM-bl cells
How it was run: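 Primary neuronal cultures from cortex/hippocampus of E16 CD1 mouse embryos (>95% neurons). Cells were then methanol:acetic acid-fixed and MAP-2 stained, and intensity was image-quantified. S-index = TC10/(100×EC50 vs HIV-1 IIIB in TZM-bl).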

[8] = Selectivity index, ratio of CC50 for cytotoxicity against human TZM-bl cells assessed as reduction in cell viability by MTS assay to EC50 for antiviral activity against HIV1 harboring A17 mutant infected in human TZM-bl cells; format: toxicity, cell-based; conditions: read-out: Ratio CC50/EC50
[9] = Selectivity ratio of IC50 for antiviral activity against wild type HIV1 IIIB infected in human TZM-bl cells to IC50 for antiviral activity against HIV1 harboring Y181C mutant infected in human TZM-bl cells; format: toxicity, cell-based; conditions: human immunodeficiency virus 1; how it was run: as §3
[10] = tested on: Human immunodeficiency virus; experiment: Antiviral activity against wild type HIV IIIB infected in human TZM-bl cells; format: functional, organism-based; conditions: Human immunodeficiency virus 1, IIIB
How it was run: (§4)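 TZM-bl cells (2x10⁵/mL) infected with HIV-1 IIIB grown in H9 cells, with 15 µg/mL DEAE-dextran; serial dilutions from 10 mM DMSO stocks, DMSO held constant (0.005% or 0.05%); 37°C, 5% CO₂, 48 hr; cells lysed, luciferase RLU read.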

[11] = Selectivity ratio of IC50 for antiviral activity against wild type HIV1 IIIB infected in human TZM-bl cells to IC50 for antiviral activity against HIV1 harboring A17 mutant infected in human TZM-bl cells; format: toxicity, cell-based; conditions: human immunodeficiency virus 1; how it was run: as §3
[12] = biological target: Human immunodeficiency virus type 1 reverse transcriptase (Human immunodeficiency virus 1, UniProt Q72547); experiment: Inhibition of HIV1 Reverse transcriptase incubated for 30 mins by fluorescence based analysis
[13] = Neurotoxicity in mouse primary neurons assessed as loss of MAP-2 intensity incubated for 48 hrs by imaging analysis; format: toxicity, cell-based; conditions: neuron; how it was run: as §2
[14] = tested on: Human immunodeficiency virus 1; experiment: Antiviral activity against HIV1 harboring Y181C mutant infected in human TZM-bl cells; format: functional, organism-based; conditions: Human immunodeficiency virus 1, TZM-bl; how it was run: as §1
TZM [15] = experiment: Cytotoxicity against human TZM-bl cells assessed as reduction in cell viability by MTS assay; format: functional
TZM [16] = experiment: Cytotoxicity against human TZM-bl cells assessed as reduction in viability incubated for 48 hrs by CellTiter-Blue cell viability assay
[17] = tested on: Human immunodeficiency virus 1; experiment: Antiviral activity against wild type HIV1 IIIB infected in human TZM-bl cells; format: functional, organism-based; conditions: Human immunodeficiency virus 1, IIIB; how it was run: as §4
[18] = Neurotoxicity in mouse primary neurons assessed as loss of MAP-2 intensity at 0.0001 to 10 uM incubated for 48 hrs by semi-quantitative analysis; conditions: neuron
[19] = Selectivity ratio of IC50 for antiviral activity against wild type HIV1 IIIB infected in human TZM-bl cells to IC50 for antiviral activity against HIV1 harboring L100I/K103N double mutant infected in human TZM-bl cells; format: toxicity, cell-based; conditions: human immunodeficiency virus 1; how it was run: as §3
Neuron [20] = experiment: Induction of calcium accumulation at acute phase in primary mouse neuron at 1 uM; format: functional, cell-based
How it was run: (§5)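 Primary E16 CD1 mouse cortex/hippocampus neurons on coverslips, 14–18 days in vitro, loaded 30 min with 2 µM Fluo-4 AM in aCSF; three baseline images, then compound or vehicle in aCSF added at 1 µM final. Baseline fluorescence subtracted; changes averaged over all cells from at least triplicate runs, acute and delayed phases.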

Neuron [21] = experiment: Induction of calcium accumulation at delayed phase in primary mouse neuron at 1 uM; format: functional, cell-based; how it was run: as §5

`N#Cc1ccc(Nc2nc(N)n(S(=O)(=O)c3cccc4cc(C#N)ccc34)n2)cc1` gave an IC50 [1] of 8.8 nM, a TC10 [2] of 50 nM and an IC50 [3] of 1500 nM. For the same molecule, the IC50 [4] was 55 nM, the “Ratio IC50” value [5] was 39 and the selectivity ratio [6] was 22000. For the same molecule, the selectivity ratio [7] was 5.4, the selectivity ratio [8] was 160 and the “Ratio IC50” value [9] was 80. The IC50 [10] was 0.32 nM, the “Ratio IC50” value [11] was 240 and the IC50 [12] was 700 nM. The TC10 [13] was 170 nM, the IC50 [14] was 18 nM and the CC50 (TZM [15]) was 7800 nM. The CC50 (TZM [16]) was 7800 nM, the IC50 [17] was 0.23 nM and the Activity [18] was “Non-Toxic”. For the same molecule, the “Ratio IC50” value [19] was 6700.

With `Nc1nc(Nc2ccc(Cl)cc2)nn1S(=O)(=O)c1ccc2ccccc2c1` the selectivity ratio [7] was 6.5, the IC50 [10] was 9.3 nM and the IC50 [12] was 280 nM. For the same molecule, the TC10 [13] was 6100 nM, the Activity (TZM [15]) was “inactive” and the Activity [18] was “Non-Toxic”.

`CC(=O)Nc1nc(C)c(S(=O)(=O)n2nc(Nc3cc(Cl)c(Cl)cc3Cl)nc2N)s1` showed an EC50 [4] greater than 1000 nM and an EC50 [17] greater than 1000 nM.

With `Cc1nc(C)c(S(=O)(=O)n2nc(Nc3ccc(C#N)c(Cl)c3)nc2N)s1` the EC50 [4] was 306 nM and the EC50 [17] was 0.879 nM.

With `N#Cc1ccc2c(S(=O)(=O)n3nc(Nc4ccc(C#N)c(C#N)c4)nc3N)cccc2c1` the IC50 [1] was 5.9 nM, the IC50 [3] was 1050 nM and the IC50 [4] was 1.3 nM. The “Ratio IC50” value [5] was 8.9, the selectivity ratio [6] was 130000 and the selectivity ratio [7] was 140. The selectivity ratio [8] was 570, the “Ratio IC50” value [9] was 140 and the IC50 [10] was 0.32 nM. For the same molecule, the “Ratio IC50” value [11] was 41, the IC50 [12] was 350 nM and the TC10 [13] was 4500 nM. It also gave an IC50 [14] of 3.7 nM, a CC50 (TZM [15]) of 28000 nM and a CC50 (TZM [16]) of 27000 nM. For the same molecule, the EC50 [17] was 0.21 nM, the Activity [18] was “Non-Toxic” and the “Ratio IC50” value [19] was 3500.

`Cc1cc(/C=C/C#N)cc(C)c1Nc1ccnc(Nc2ccc(C#N)cc2)n1` [RILPIVIRINE] showed an IC50 [1] of 1.3 nM, a TC10 [2] of 600 nM and an IC50 [3] of 14 nM. The IC50 [4] was 0.8 nM, the IC50 [10] was 0.35 nM and the Activity (Neuron [20]) was “inactive”. The IC50 [12] was 160 nM, the TC10 [13] was 930 nM and the IC50 [14] was 1.3 nM. The CC50 (TZM [15]) was greater than 5000 nM, the CC50 (TZM [16]) was greater than 5000 nM and the IC50 [17] was 0.33 nM. For the same molecule, the Activity [18] was “Non-Toxic”.

`N#Cc1ccc2c(S(=O)(=O)n3nc(Nc4ccc(C#N)c(Cl)c4)nc3N)cccc2c1` gave an EC50 [4] of 39.6 nM, a selectivity ratio [6] of 17000 and a selectivity ratio [8] of 240. The CC50 (TZM [15]) was 6000 nM and the EC50 [17] was 0.42 nM.

Molecule `CN(C)c1cccc2c(S(=O)(=O)n3nc(Nc4ccc(Cl)cc4)nc3N)cccc12` has an EC50 [4] greater than 1000 nM and an EC50 [17] of 10.6 nM.

In the case of `N#CCc1ccc2c(S(=O)(=O)n3nc(Nc4ccc(C#N)c(Cl)c4)nc3N)cccc2c1`, the EC50 [4] is reported as 153 nM and the EC50 [17] is reported as 0.598 nM.

`Cc1cc(C)c(S(=O)(=O)n2nc(Nc3ccc(Cl)cc3)nc2N)c(C)c1` gave an EC50 [17] of 32 nM.

With `N#C/C=C/c1ccc2c(S(=O)(=O)n3nc(Nc4ccc(CC#N)cc4)nc3N)cccc2c1` the EC50 [4] was 24.5 nM, the selectivity ratio [6] was 4100 and the CC50 (TZM [15]) was 910 nM. The EC50 [17] was 0.22 nM.

With `Nc1nc(Nc2ccc(Cl)cc2)n(S(=O)(=O)c2cnn(-c3ccc(C(F)(F)F)cn3)c2)n1` the Activity [4] was “inactive” and the EC50 [17] was less than 100 nM.

For `O=C1Nc2ccc(Cl)cc2[C@@](C#CC2CC2)(C(F)(F)F)O1` [EFAVIRENZ], the Activity (Neuron [21]) was “Active”, the TC10 [2] was 70 nM and the EC50 [4] was 18 nM. For the same molecule, the IC50 [10] was 0.66 nM, the Activity (Neuron [20]) was “inactive” and the CC50 (TZM [15]) was greater than 5000 nM. The EC50 [17] was 0.68 nM and the Activity [18] was “Non-Toxic”.

For `Cn1cnc(S(=O)(=O)n2nc(N)nc2Nc2ccc(Cl)cc2)c1`, the Activity [4] was “inactive” and the EC50 [17] was less than 100 nM.

In the case of `Nc1nc(Nc2ccc(Cl)cc2)n(S(=O)(=O)c2ccc(Cl)s2)n1`, the Activity [4] is reported as “inactive” and the EC50 [17] is reported as less than 100 nM.

In the case of `N#Cc1ccc(Nc2nc(N)n(S(=O)(=O)c3c(Cl)nc4sccn34)n2)cc1`, the EC50 [4] is reported as 705 nM and the EC50 [17] is reported as 1.77 nM.
